Article PMC10055171 (bioRxiv, 2023)
“And” between values parts separate entries of the source, which are not always exact repeats. Equal values may be shown once. Where a SMILES comes first, the peptide text is derived from it. The star is where a group is joined. Cbz = O=C(OCc1ccccc1)*

Assays:
ND1L (aa1–481) VCP = ND1L (aa1–481) VCP (Homo sapiens, UniProt P55072); experiment: ATPase activity of truncated ND1L VCP; assay type: biochemical; conditions: 25 μM compound vs DMSO
WT VCP + Ufd1/Nploc4 = WT VCP + Ufd1/Nploc4 (Mus musculus, UniProt Q01853); experiment: Kinase-Glo ATPase assay of recombinant VCP with UFD1/NPLOC4 cofactors; assay type: biochemical; conditions: for Maximum % Activity (95% CI) / EC50: WT VCP + Ufd1/Nploc4, 50 nM each, 62.5 μM ATP; for EC50: read-out: EC50 (μM) (95% CI)
Summary of the method: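 50 nM His-tagged recombinant VCP was mixed with 50 nM co-purified UFD1/NPLOC4 complex (1:1 molar) in 25 mM HEPES pH 7.5, 100 mM NaCl, 10 mM MgCl2, 2% DMSO. Added 62.5 µM ATP and a range of activator concentrations, then incubated 1 h at 25°C. ATP remaining was read by Kinase-Glo luminescence after 20 min at room temperature. 3-parameter dose-curve fit with profile-likelihood 95% CI; n=3, 3 technical replicates.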

LD2 (aa442–806) VCP = LD2 (aa442–806) VCP (Homo sapiens, UniProt P55072); experiment: ATPase activity of truncated LD2 VCP; assay type: biochemical; conditions: 25 μM compound vs DMSO
luciferase = experiment: Luciferase counter-screen: Kinase-Glo without recombinant VCP; assay type: biochemical; conditions: 62.5 μM ATP, increasing compound, no VCP
recombinant WT VCP [1] = target: T1, recombinant WT VCP (Mus musculus, UniProt Q01853); experiment: MESG-PNP; assay type: biochemical; conditions: for increase in kcat: 25 μM activator compared with DMSO; for kcat (nmol Pi / nmol VCP / s) (95% CI): WT VCP with 25 μM compound
Summary of the method: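 EnzCheck (MESG-PNP) phosphate-release assay: 50 nM recombinant VCP in ATPase buffer with 2% DMSO, 25 µM compound or DMSO, and various ATP concentrations. Absorbance at 360 nm followed for >15 min at 25°C. Phosphate was quantified from an on-plate standard curve. Initial velocities came from linear fits and were fitted to Michaelis-Menten with asymmetric profile-likelihood 95% CI.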

recombinant WT VCP [2] = target: T1, recombinant WT VCP; assay type: biochemical; conditions: for maximal increase of VCP activity / Maximum % Activity (95% CI): WT VCP; for maximal increase of VCP activity: increase over baseline; for Maximum % Activity (95% CI): 50 nM VCP, 62.5 μM ATP, Kinase-Glo; for recombinant WT VCP ATPase activity (in words): luciferase-based Kinase-Glo assay
Summary of the method: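 Titration of activator concentrations against 50 nM His-tagged recombinant VCP, no cofactors, with 62.5 µM ATP. Buffer: 25 mM HEPES pH 7.5, 100 mM NaCl, 10 mM MgCl2, 2% DMSO. Incubated 1 h at 25°C, then 20 min with Kinase-Glo reagent at room temperature, read by luminescence. Fitted to a 3-parameter dose curve with profile-likelihood 95% CI; n=3 with 3 technical replicates.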

[3] = target: N-ethylmaleimide-sensitive factor (NSF) (Homo sapiens, UniProt P46459); experiment: ATPase activity of recombinant NSF; assay type: biochemical; conditions: 25 μM activator, 50 nM NSF, 62.5 μM ATP
VCP (E578Q) = VCP (E578Q) (Mus musculus, UniProt Q01853, E578Q); experiment: ATPase activity of VCP with D2 Walker B mutation; assay type: biochemical; conditions: 25 μM activator vs DMSO
[4] = test system: HeLa cells expressing TDP-4FL; experiment: Confocal immunofluorescence of intranuclear TDP-4FL inclusion morphology; assay type: cell-based
[5] = test system: CRISPR-Cas9 knock-in HeLa cells harboring A232E VCP expressing GFP-TDP-4FL; experiment: Flow cytometry of GFP-TDP-4FL clearance, A232E knock-in HeLa; assay type: cell-based
[6] = test system: WT HeLa cells expressing GFP-TDP-4FL; experiment: Flow cytometry of GFP-TDP-4FL clearance, wild-type HeLa; assay type: cell-based
[7] = test system: CRISPR-Cas9 knock-in HeLa cells harboring R155H VCP expressing GFP-TDP-4FL; experiment: Flow cytometry of GFP-TDP-4FL clearance, R155H knock-in HeLa; assay type: cell-based
[8] = test system: HeLa cells expressing myc-TDP-4FL; experiment: Sequential extraction and immunoblot of soluble and insoluble TDP-4FL; assay type: cell-based
[9] = test system: HeLa cells expressing myc-TDP-4FL; experiment: Anti-myc immunoprecipitation of insoluble TDP-4FL, ubiquitin immunoblot; assay type: cell-based; conditions: MG132 treatment, immunoprecipitation of insoluble fraction
Summary of the method: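 Sequential extraction: RIPA, then 100,000 x g for 30 min at 4°C, then urea/thiourea/CHAPS buffer. The urea-soluble fraction was diluted in TBST containing 100 mM NEM and 5 mM EDTA and incubated overnight at 4°C with anti-c-Myc magnetic beads. Elution was in Laemmli buffer with 0.5 mM DTT, 10 min at 99°C, followed by immunoblotting with IR-dye detection.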

[10] = test system: HeLa cells expressing myc-TDP-43; experiment: Immunofluorescence and immunoblot of myc-TDP-43 under proteasome inhibition; assay type: cell-based
Summary of the method: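 For imaging, cells were fixed in 4% paraformaldehyde, permeabilised with 0.1% Triton X-100, stained with anti-myc and DAPI, and imaged by confocal microscopy. For blots, RIPA-soluble and urea-soluble fractions were separated at 100,000 x g, and 25-40 µg protein was immunoblotted with GAPDH as loading control.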

drosophila model of MSP = conditions: cited from earlier work
[11] = test system: R155H/R155H mouse model of MSP; conditions: cited from earlier work
[12] = 5μM UP109 + CHX 4 hours after MG132, vs CHX only
[13] = CB5083 + CHX 6 hours after 3 hours MG132

Chain of N-ethylmaleimide-sensitive factor (NSF) (P46459 whole entry): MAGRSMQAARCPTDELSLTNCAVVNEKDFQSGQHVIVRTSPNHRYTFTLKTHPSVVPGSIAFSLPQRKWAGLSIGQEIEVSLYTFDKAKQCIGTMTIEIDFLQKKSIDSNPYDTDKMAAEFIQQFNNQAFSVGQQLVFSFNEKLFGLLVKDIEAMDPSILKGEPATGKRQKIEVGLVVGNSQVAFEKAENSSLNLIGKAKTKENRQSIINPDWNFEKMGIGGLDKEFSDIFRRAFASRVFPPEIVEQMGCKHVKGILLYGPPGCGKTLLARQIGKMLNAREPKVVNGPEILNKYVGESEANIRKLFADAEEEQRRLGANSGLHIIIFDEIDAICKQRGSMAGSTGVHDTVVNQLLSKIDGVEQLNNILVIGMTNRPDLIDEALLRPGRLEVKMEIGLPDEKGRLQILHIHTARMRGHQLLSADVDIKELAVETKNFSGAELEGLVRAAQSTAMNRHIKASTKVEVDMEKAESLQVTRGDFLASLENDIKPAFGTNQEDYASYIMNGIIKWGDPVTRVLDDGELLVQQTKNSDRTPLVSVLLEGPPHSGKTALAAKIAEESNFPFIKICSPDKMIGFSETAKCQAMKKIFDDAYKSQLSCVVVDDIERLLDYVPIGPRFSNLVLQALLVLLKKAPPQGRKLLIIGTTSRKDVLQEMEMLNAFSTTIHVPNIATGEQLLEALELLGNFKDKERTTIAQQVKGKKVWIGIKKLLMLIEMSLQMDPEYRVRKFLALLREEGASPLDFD
Chain of ND1L (aa1–481) VCP (P55072 1-481): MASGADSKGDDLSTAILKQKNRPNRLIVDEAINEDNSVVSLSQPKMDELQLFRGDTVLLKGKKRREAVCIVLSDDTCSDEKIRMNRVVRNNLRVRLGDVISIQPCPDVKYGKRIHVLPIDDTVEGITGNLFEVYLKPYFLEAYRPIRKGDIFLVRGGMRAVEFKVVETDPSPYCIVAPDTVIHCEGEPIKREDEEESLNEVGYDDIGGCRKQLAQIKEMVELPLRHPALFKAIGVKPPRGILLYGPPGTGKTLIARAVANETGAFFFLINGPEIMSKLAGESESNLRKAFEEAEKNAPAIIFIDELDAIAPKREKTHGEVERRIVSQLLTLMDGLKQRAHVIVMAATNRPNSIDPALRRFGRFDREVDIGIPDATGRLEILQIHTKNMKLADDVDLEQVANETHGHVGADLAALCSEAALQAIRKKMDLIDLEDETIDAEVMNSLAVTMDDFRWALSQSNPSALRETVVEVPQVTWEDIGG
Chain of LD2 (aa442–806) VCP (P55072 442-806): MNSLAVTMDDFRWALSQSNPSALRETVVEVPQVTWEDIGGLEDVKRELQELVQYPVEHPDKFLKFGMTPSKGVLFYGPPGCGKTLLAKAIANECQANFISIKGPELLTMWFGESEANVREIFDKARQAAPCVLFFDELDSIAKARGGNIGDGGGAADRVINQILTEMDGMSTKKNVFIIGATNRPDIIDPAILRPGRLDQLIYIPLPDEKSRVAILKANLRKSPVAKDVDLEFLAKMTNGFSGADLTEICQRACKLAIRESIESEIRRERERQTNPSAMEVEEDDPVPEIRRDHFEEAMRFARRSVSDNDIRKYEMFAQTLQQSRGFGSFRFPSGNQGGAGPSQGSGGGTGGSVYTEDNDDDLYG
Chain of WT VCP + Ufd1/Nploc4 (Q01853 whole entry): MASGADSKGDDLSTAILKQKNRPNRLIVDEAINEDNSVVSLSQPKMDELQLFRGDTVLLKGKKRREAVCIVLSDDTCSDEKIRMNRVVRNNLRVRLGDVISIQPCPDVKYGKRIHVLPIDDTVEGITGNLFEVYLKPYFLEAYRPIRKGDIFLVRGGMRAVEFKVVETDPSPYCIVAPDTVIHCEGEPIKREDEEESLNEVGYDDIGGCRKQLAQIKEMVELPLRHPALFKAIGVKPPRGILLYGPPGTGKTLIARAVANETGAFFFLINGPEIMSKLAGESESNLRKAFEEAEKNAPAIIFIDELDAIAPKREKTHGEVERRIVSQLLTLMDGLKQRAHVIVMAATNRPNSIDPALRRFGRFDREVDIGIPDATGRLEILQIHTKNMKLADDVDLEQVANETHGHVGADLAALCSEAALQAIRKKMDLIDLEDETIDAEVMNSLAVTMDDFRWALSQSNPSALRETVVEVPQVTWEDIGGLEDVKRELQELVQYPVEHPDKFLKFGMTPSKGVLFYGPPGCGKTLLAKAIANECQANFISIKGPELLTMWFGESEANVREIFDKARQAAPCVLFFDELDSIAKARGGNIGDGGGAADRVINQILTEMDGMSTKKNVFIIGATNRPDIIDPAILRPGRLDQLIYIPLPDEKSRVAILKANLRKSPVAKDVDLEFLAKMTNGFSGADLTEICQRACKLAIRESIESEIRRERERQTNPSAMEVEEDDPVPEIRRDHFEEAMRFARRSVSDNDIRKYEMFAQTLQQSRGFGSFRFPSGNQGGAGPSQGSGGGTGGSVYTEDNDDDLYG
Chain of WT VCP + Ufd1/Nploc4 (Q92890 whole entry partner): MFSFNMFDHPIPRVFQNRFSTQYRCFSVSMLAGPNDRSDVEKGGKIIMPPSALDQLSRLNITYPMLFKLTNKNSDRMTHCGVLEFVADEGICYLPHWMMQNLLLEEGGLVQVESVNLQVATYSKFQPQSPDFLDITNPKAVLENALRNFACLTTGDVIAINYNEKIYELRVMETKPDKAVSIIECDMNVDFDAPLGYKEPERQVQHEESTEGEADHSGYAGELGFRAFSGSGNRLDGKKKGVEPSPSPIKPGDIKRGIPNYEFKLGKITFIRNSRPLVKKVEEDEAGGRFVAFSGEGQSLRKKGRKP
Chain of WT VCP + Ufd1/Nploc4 (Q8TAT6 whole entry partner): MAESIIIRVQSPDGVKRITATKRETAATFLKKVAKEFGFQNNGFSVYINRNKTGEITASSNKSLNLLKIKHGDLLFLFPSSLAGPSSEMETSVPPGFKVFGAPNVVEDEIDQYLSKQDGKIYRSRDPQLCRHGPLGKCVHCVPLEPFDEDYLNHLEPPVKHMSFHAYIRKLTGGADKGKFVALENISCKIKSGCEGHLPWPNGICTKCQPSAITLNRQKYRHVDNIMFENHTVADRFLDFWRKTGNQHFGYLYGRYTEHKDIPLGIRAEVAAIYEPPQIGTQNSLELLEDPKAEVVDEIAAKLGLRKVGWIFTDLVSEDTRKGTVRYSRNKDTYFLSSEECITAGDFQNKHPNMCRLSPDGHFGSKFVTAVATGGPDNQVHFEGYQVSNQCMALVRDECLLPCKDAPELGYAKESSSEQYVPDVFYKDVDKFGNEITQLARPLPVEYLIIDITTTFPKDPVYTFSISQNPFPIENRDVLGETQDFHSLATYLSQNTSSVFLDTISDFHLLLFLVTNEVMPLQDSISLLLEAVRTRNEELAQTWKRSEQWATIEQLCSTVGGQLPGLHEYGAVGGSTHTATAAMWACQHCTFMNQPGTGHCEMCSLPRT
T1 sequence (Q01853 whole entry): as the sequence (Q01853 whole entry) above
Chain of VCP (E578Q) (Q01853 whole entry E578Q): as the sequence (Q01853 whole entry) above, with E578Q counted along it

Structure (SMILES)	ATPase activity of ND1L construct (ND1L (aa1–481) VCP)	Maximum % Activity (95% CI) (WT VCP + Ufd1/Nploc4)	EC50 (WT VCP + Ufd1/Nploc4)	ATPase activity of LD2 construct (LD2 (aa442–806) VCP)	luciferase activity inhibition (luciferase)	increase in kcat (recombinant WT VCP [1])	kcat (nmol Pi / nmol VCP / s) (95% CI) (recombinant WT VCP [1])	maximal increase of VCP activity (recombinant WT VCP [2])	Maximum % Activity (95% CI) (recombinant WT VCP [2])	recombinant WT VCP ATPase activity (in words) (recombinant WT VCP [2])	NSF ATPase activity compared to DMSO [3]	ATPase activity of VCP E578Q (inactive D2, active D1) (VCP (E578Q))	also measured
Clc1ccc2[nH]c3c(N4CCC5(CC4)OCCO5)ncnc3c2c1 [UP158]	did not inhibit the ATPase activity	152.1 (143.2, 164.4) %	14.3 µM	significantly increased ATPase activity	did not inhibit luciferase activity	more than 50%	0.356 nmol Pi / nmol VCP / s and 0.356 (0.320, 0.396) nmol Pi / nmol VCP / s	50%	150.3 (146.6, 154.3) %	significantly increased recombinant WT VCP ATPase activity	No compound significantly increased ATPase activity	significantly decreased ATPase activity	–
COCCNC(=O)NC(=O)COC(=O)c1cc([N+](=O)[O-])ccc1Sc1nc(C)cs1 [UP109]	did not inhibit the ATPase activity	175.3 (164.6, 188.0) %	13.4 µM	significantly increased ATPase activity	did not inhibit luciferase activity	100%	0.489 nmol Pi / nmol VCP / s and 0.489 (0.459, 0.520) nmol Pi / nmol VCP / s	97%	197.4 (189.8, 206.1) %	significantly increased recombinant WT VCP ATPase activity	No compound significantly increased ATPase activity	decreased ATPase activity, though less than UP158 and UP163 and not significantly	TDP-4FL aggregate morphology ([4]; 5μM UP109 + CHX 4 hours after MG132): appeared to be smaller and in some cases revert to small anisosomes; integrated fluorescence intensity (GFP-TDP-4FL) ([5]; 5μM UP109 + CHX vs CHX only): significantly decreased integrated fluorescence intensity; integrated fluorescence intensity (GFP-TDP-4FL) ([6]; 5μM UP109 + CHX 4 hours after 17 hours MG132, vs CHX only): significantly decreased; integrated fluorescence intensity (GFP-TDP-4FL) ([6]; 20μM UP109 + CHX 4 hours after 17 hours MG132): further reduced; integrated fluorescence intensity (GFP-TDP-4FL) ([7]; 5μM UP109 + CHX vs CHX only): significantly decreased integrated fluorescence intensity; insoluble TDP-4FL levels [8, 12]: significant decrease in insoluble TDP-4FL levels; soluble TDP-4FL levels [8, 12]: increase in soluble TDP-4FL levels
CC(C)C[C@@H](C=O)NC(=O)[C@H](CC(C)C)NC(=O)[C@H](CC(C)C)NC(=O)OCc1ccccc1 [MG132] (Cbz-Leu-Leu-Leu-aldehyde)	–	–	–	–	–	–	–	–	–	–	–	–	TDP-4FL inclusion morphology ([4]; 4μM MG132, 3 or 6 hours): coalesced into larger, irregularly shaped aggregates; ubiquitination of insoluble myc-TDP-4FL [9]: ubiquitination of TDP-4FL protein; TDP-43 nuclear morphology ([10]; 4μM MG132): formation of coarse nuclear punctae; insoluble TDP-43 protein ([10]; 4μM MG132 for 0, 3, or 6 hours): increase in insoluble TDP-43 protein; soluble TDP-43 protein ([10]; 4μM MG132 for 0, 3, or 6 hours): reduction in soluble TDP-43 protein; insoluble TDP-4FL ([8]; 4μM MG132 for 0, 3, or 6 hours): increase in insoluble TDP-4FL; soluble TDP-4FL ([8]; 4μM MG132 for 0, 3, or 6 hours): decrease in soluble TDP-4FL
O=C(OCCN(C1=NS(=O)(=O)c2ccccc21)c1ccc(Cl)cc1)c1ccco1 [UP163]	did not inhibit the ATPase activity	151.8 (144.7, 160.7) %	8.9 µM	significantly increased ATPase activity	did not inhibit luciferase activity	more than 50%	0.366 nmol Pi / nmol VCP / s and 0.366 (0.335, 0.401) nmol Pi / nmol VCP / s	104%	204.0 (189.2, 223.3) %	significantly increased recombinant WT VCP ATPase activity	No compound significantly increased ATPase activity	significantly decreased ATPase activity	change in EC50 with UN compared to without UN (WT VCP + Ufd1/Nploc4; recombinant UN 1:1 molar ratio with VCP): no change in EC50
O=C(CSc1nc2ccccc2c(=O)n1NC(=O)c1ccccc1)c1ccc(Cl)cc1 [UP12]	only compound to increase ATPase activity	124.6 (119.8, 130.2) %	0.648 µM	significantly increased ATPase activity	did not inhibit luciferase activity	about 25%	0.309 nmol Pi / nmol VCP / s and 0.309 (0.269, 0.356) nmol Pi / nmol VCP / s	39%	139.0 (131.9, 149.0) %	significantly increased recombinant WT VCP ATPase activity	No compound significantly increased ATPase activity	seemed to increase ATPase activity, though not significantly	–
Cc1cc2c(C(N)=O)cccc2n1-c1nc2c(c(NCc3ccccc3)n1)COCC2 [CB5083]	–	–	–	–	–	–	–	–	–	–	–	–	altered mitochondrial morphology caused by VCP variants (drosophila model of MSP): reversed; TDP-4FL aggregate morphology [4, 13]: residual irregularly shaped intranuclear TDP-4FL aggregates; markers of muscle pathology [11]: improved markers of muscle pathology; integrated fluorescence intensity (GFP-TDP-4FL) [5, 13]: greater integrated fluorescence intensity compared to CHX only treatment; integrated fluorescence intensity (GFP-TDP-4FL) ([6]; WT cells, CB5083 + CHX 6 hours after 3 hours MG132): significantly higher than CHX only treatment; integrated fluorescence intensity (GFP-TDP-4FL) [7, 13]: greater integrated fluorescence intensity compared to CHX only treatment; insoluble TDP-4FL protein [8, 13]: residual amounts of insoluble TDP-4FL protein; soluble TDP-4FL protein [8, 13]: significant decrease in soluble TDP-4FL protein
